The target of data set [1] is GTPase KRas (Homo sapiens, UniProt P01116, G12C).
Another data set has as its target SOS1-KRAS (Homo sapiens, UniProt P01116, G12C).
The test system of data set [2] is GTPase KRas (Homo sapiens), P01116 [G12C].
Data set [3] is described as follows: Binding affinity to KRAS G12V/S39C-BIT mutant (unknown origin) assessed as dissociation constant by HSQC NMR spectroscopy analysis. Also noted: species or system Homo sapiens.
For data set [4], the system named is NCI-H358. The data set is described as follows: Antiproliferative activity against human NCI-H358 cells harboring KRAS G12C mutant incubated for 3 days by celltiter glo luminescent assay. Particulars: NCI-H358, 72 h. The format is functional, cell-based. (In ATP-based viability assays light output follows the ATP content of the culture.)
Data set [5] in a line: Toxicity in NOG mouse assessed as change in body weight at 40 to 80 mg/kg, ip. The data set is classed as organism-based. Particulars: in vivo, dose 40-80 mg/kg. An outline of the steps: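 Female NOG mice with subcutaneous NCI-H358 xenografts, randomized at mean 160 mm3 into groups of n = 8. Dosed ip 40 mg/kg once weekly or 40 mg/kg on 2 consecutive days weekly, in 25% HP-γ-CD at 10 mL/kg, with a vehicle control group. Body weight recorded daily.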

In data set [6] the test system is NCI-H358. The data set is described as follows: Antitumor activity against human NCI-H358 cells xenografted in NOG mouse model assessed as induction of apoptosis at 40 mg/kg, ip administered for 3 days and measured at 6 hrs post last dose. The format is functional, organism-based. Particulars: time 3.0 day. An outline of the steps:
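Female NOG mice, 7–8 weeks old, bearing subcutaneous NCI-H358 tumors (5 million cells in Matrigel, right flank), randomized at mean 180 mm3, n = 5 per group and time point. […] Tumors frozen 6 h after last dose; cleaved caspase 3 measured in tumor lysates.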
Background: A xenograft is tissue or cells of one species grown in another, often human tumour cells in immunodeficient mice.

The next data set in a line: cells. The note with it: Homo sapiens, GP2d, 120 h.
The next data set deals with LS-513. Description: cells. Particulars: Homo sapiens, LS-513, 120 h.
The target in data set [7] is GTPase KRas (Homo sapiens, UniProt P01116, G12V). Description: Binding affinity to KRAS G12V mutant (unknown origin) assessed as dissociation constant by HSQC NMR spectroscopy analysis. In outline:
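KD was fitted from chemical shift perturbations and reported as mean ± SD. Reported as <10 μM when shifts were near saturation at the first point, >2000 μM when dose-responsive but unfittable, and >10,000 μM when there were no shifts at 500 μM.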

For data set [8], the target named is GTPase KRas (Homo sapiens, UniProt P01116, G12D). The data set is described as follows: Binding affinity to KRAS G12D mutant (unknown origin) assessed as dissociation constant by HSQC NMR spectroscopy analysis.
Data set [9] relates to NCI-H358. The data set is described as follows: Antiproliferative activity against human NCI-H358. The data set is classed as functional, cell-based.

The source made the active and inactive calls. The rule behind the calls is not given here.

This note sets out measurements from ChEMBL document CHEMBL5214993, “Fragment Optimization of Reversible Binding to the Switch II Pocket on KRAS Leads to a Potent, In Vivo Active KRASG12C Inhibitor” (J Med Chem, 2022).

Chain of GTPase KRas (Homo sapiens, UniProt P01116, G12V) (P01116 whole entry G12V): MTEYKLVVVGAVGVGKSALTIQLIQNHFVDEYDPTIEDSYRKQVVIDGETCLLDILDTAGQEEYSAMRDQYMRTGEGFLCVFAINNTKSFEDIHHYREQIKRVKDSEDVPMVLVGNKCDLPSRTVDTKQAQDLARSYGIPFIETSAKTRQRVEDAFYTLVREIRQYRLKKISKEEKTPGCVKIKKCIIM
Chain of GTPase KRas (Homo sapiens), P01116 [G12C] (P01116 whole entry G12C): as the sequence (P01116 whole entry G12V) above, with V12C counted along it
Chain of SOS1-KRAS (P01116 whole entry G12C, looked up): as the sequence (P01116 whole entry G12V) above, with V12C counted along it
Chain of GTPase KRas (Homo sapiens, UniProt P01116, G12C) (P01116 whole entry G12C): as the sequence (P01116 whole entry G12V) above, with V12C counted along it
Chain of GTPase KRas (Homo sapiens, UniProt P01116, G12D) (P01116 whole entry G12D): as the sequence (P01116 whole entry G12V) above, with V12D counted along it

For the compound `C=CC(=O)Nc1ccc(-c2noc([C@@]3(C)CCCc4sc(N)c(C#N)c43)n2)cc1`, at GTPase KRas [1], the affinity, expressed as Ki, was 24.1 µM. Also, the IC50 (as a rule, the concentration at which inhibition is half-maximal) against SOS1-KRAS is above 10 µM. Further, in data set [2], the Kinact was 0.7 h⁻¹.
With `CCc1c(C)sc(N)c1C#N`, in [3], the Kd (in general, the equilibrium constant for the complex coming apart) is 143 µM.
With `C=CC(=O)N1CCN(c2cccc(-c3noc([C@@]4(C)CCCc5sc(N)c(C#N)c54)n3)c2)CC1`, the Ki (usually the dissociation constant of the complex between target and ligand, obtained from inhibition or displacement) on GTPase KRas [1] amounted to 7.5 µM. At SOS1-KRAS, this compound had an IC50 of 3.29 µM. Also, the Kinact in data set [2] stood at 0.3 h⁻¹.
The matching figures for `C=CC(=O)Nc1cccc(-c2noc([C@@]3(C)CCCc4sc(N)c(C#N)c43)n2)c1`: 8.6 µM, above 10 µM and 1.1 h⁻¹.
Take `Nc1nc2c(C(F)(F)F)cccc2s1`: the Kd in data set [3] was 1220 µM.
The same measure, in the same setting: with `N#Cc1c(N)sc2c1CCCC2` the figure was 116 µM.
In the case of `C=CC(=O)N1CCN(c2cc(-c3noc([C@@]4(C)CCCc5sc(N)c(C#N)c54)n3)nc(N3CCN(C)C[C@@H]3C)c2)CC1`, the concentration for a half-maximal effect (EC50) (as a rule, the midpoint of the concentration-response curve) is 0.026 µM with NCI-H358 [4], above 4 µM in “cells” and above 4 µM in the data set with LS-513. The Activity result in data set [5] is “Toxic”. The outcome in the data set with NCI-H358 [6] was Active.
As to `CC1(C(=O)Nc2ccccc2)CCCc2sc(N)c(C#N)c21` (stereo not given), the Kd at GTPase KRas [7] is 1180 µM.
For `COC(=O)c1c(N)sc2c1CCCC2`, the Kd in data set [3] is above 10000 µM.
Same read-out and setting: with `N#Cc1c(N)sc2ccccc12` the figure was 297 µM.
On the same count and under the same terms, under `N#Cc1csc2c1CCCC2` stands above 2000 µM; under `N#Cc1c(N)sc2c1CCCCC2`, 162 µM.
Consider `N#Cc1c(N)sc2c1C(C(=O)Nc1ccccc1)CCC2` (stereo not given), for which the Kd at GTPase KRas [7] is 1270 µM.
Consider `N#Cc1c(N)sc2c1CCC2`, for which, in data set [3], the Kd was determined as 193 µM.
Same read-out and setting: with `CC1CCCc2sc(N)c(C#N)c21` (stereo not given) the figure was 21 µM; with `Nc1nc2c(s1)CCCC2`, 715 µM.
In the case of `CN(C)c1cccc2cccc(Cl)c12`, the dissociation constant (Kd) in data set [3] is above 10000 µM.
On to `C[C@]1(c2nc(-c3ccc(N)cc3)no2)CCCc2sc(N)c(C#N)c21`, for which the Kd on GTPase KRas [7] is below 10 µM; on GTPase KRas [8], above 2000 µM.
For the compound `C[C@]1(c2nc(-c3cccc(N)c3)no2)CCCc2sc(N)c(C#N)c21`, the results for the dissociation constant (Kd) on GTPase KRas [7] and on GTPase KRas [8] were below 10 µM and above 2000 µM, respectively.
Take `Cc1noc(C2(C)CCCc3sc(N)c(C#N)c32)n1` (stereo not given): the Kd on GTPase KRas [7] came out at 20 µM.
For the compound `CC1(C)CCCc2sc(N)c(C#N)c21`, the results for the Kd (in data set [3]; on GTPase KRas [7]) were below 10 µM and 15 µM, respectively.
As to `N#Cc1ccsc1N`, in data set [3], the Kd was above 10000 µM.
On to `CC1(C(=O)O)CCCc2sc(N)c(C#N)c21` (stereo not given), for which the Kd at GTPase KRas [7] is 1160 µM.
`C=CC(=O)N1CCN(c2nc(=O)n(-c3c(C)ccnc3C(C)C)c3nc(-c4c(O)cccc4F)c(F)cc23)[C@@H](C)C1` [SOTORASIB]: the 50% effective concentration (EC50) in the data set with NCI-H358 [4] is 0.0064 µM; with NCI-H358 [9], 0.006 µM.
For `Oc1cccc(F)c1-c1ncccc1F`, in data set [3], the Kd was above 10000 µM.
Regarding `CNC(=O)C1(C)CCCc2sc(N)c(C#N)c21` (stereo not given), the Kd on GTPase KRas [7] was above 2000 µM.
